For data set [1], the system named is Rattus norvegicus. Put plainly: Tmax in Wistar rat after administration as its prodrug at 1 mg/kg, po. The data set is classed as ADME, organism-based. On the set-up: dose 1 mg/kg, route oral. The following applies: in vivo.
The nature of data set [2]: Solubility in PBS at pH 7.2, 37 degC after 24 hrs. The data set is classed as physicochemical.
Data set [3] is described as follows: Cmax in Wistar rat at 1 mg/kg, po. The conditions noted are these: in vivo. On the set-up: dose 1 mg/kg, route oral. The class given is ADME, organism-based.
Data set [4] can be described thus: Metabolic stability in human liver microsomes at 5 uM after 30 min […]. The class given is ADME, Microsome. The following applies: in the assay text read “37 degC” for “30 degC”, read-out: Stability. (In general: Microsomes from liver hold many membrane-bound enzymes, among them those of drug oxidation.)
For data set [5], the system named is Rattus norvegicus. Put plainly: Inhibition of adjuvant-induced arthritis in Wistar rat at 0.01 mg/kg, po. The data set is classed as functional. The essentials: (§1)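 Adjuvant-induced arthritis in male Wistar rats run as a therapeutic protocol. Compounds were given orally once daily for 7 days, starting on day 14 after arthritis induction. Paw edema was measured 24 h after the last dose. Results are reported as ED50 from four doses (six to eight animals per group) or as % inhibition at the stated dose.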

For data set [6], the system named is Rattus norvegicus. Put plainly: Cmax in Wistar rat after administration as its prodrug at 1 mg/kg, po. The following applies: in vivo. The data set is classed as ADME, organism-based. Further details: dose 1 mg/kg, route oral.
The test system of data set [7] is Rattus norvegicus. Put plainly: Ratio AUC for prodrug to the parent compound in Wistar rat at 1 mg/kg, po. The class given is ADME, organism-based. The following applies: in vivo. Further details: dose 1 mg/kg, route oral.
Data set [8] has as its system Rattus norvegicus. Put plainly: AUC in Wistar rat after administration as its prodrug at 1 mg/kg, po. The class given is ADME, organism-based, Plasma. On the set-up: dose 1 mg/kg, route oral. The conditions noted are these: in vivo.
A short description of data set [9]: Solubility in simulated gastric fluid at pH 1.8, 37 degC after 24 hrs. The data set is classed as physicochemical.
The species named for data set [10] is Rattus norvegicus. Put plainly: Inhibition of yeast-induced pyresis in Wistar rat. The class given is functional. The essentials: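 Yeast-induced pyresis in rats, an acute therapeutic protocol with a single oral dose. Temperature was measured at 1 h intervals from 1 to 5 h after dosing. ED50 was derived from four doses with six to eight animals per group.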

A short description of data set [11]: AUC in Wistar rat at 1 mg/kg, po. The data set is classed as ADME, organism-based. Further details: dose 1 mg/kg, route oral. The conditions noted are these: plasma.
Data set [12] is described as follows: Metabolic stability in rat liver microsomes at 5 uM after 30 min […]. The class given is ADME, Microsome. The conditions noted are these: in the assay text read “37 degC” for “30 degC”, read-out: Stability.
Data set [13] in a line: Tmax in Wistar rat at 1 mg/kg, po. The data set is classed as ADME, organism-based. On the set-up: dose 1 mg/kg, route oral. The following applies: in vivo.
In data set [14] the test system is Rattus norvegicus. Put plainly: Inhibition of adjuvant-induced arthritis in Wistar rat at 0.1 mg/kg, po. The class given is functional. The essentials:
as §1

For data set [15], the target named is T1, Prostaglandin G/H synthase 2 (Homo sapiens, UniProt P35354).
T1 sequence (P35354 whole entry): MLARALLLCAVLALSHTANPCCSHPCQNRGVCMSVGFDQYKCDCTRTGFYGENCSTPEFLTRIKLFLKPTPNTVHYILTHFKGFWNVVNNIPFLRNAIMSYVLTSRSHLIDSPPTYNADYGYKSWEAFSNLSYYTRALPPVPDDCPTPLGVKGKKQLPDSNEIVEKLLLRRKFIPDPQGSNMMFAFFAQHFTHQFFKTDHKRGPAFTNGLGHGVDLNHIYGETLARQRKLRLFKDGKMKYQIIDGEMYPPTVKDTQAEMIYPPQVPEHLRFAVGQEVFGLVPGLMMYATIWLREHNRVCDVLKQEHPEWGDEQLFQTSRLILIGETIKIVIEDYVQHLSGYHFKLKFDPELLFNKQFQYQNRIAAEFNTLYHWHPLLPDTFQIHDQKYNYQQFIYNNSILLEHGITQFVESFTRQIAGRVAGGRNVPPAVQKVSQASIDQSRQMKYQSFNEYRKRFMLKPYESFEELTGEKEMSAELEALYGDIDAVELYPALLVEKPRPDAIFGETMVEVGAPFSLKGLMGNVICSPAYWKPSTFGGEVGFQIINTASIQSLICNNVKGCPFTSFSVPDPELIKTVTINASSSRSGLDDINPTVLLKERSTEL
Put plainly: Inhibition of COX2 in human whole blood. The data set is classed as tissue-based.

For data set [16], the system named is Rattus norvegicus. Put plainly: Activity against adjuvant-induced arthritis in po dosed Wistar rat. The class given is functional, organism-based. The essentials: as §1

The structures appear in SMILES notation. Values after ≈ are worked out from the molar mass of the structure shown.

In general, Tmax refers to the time from dosing to the highest level. For orientation: solubility means the concentration that dissolves in the medium under given conditions. Lower therefore signals little dissolved substance. One may read the Cmax as the maximum level reached in the sampled fluid or tissue. Usually inhibition in vivo stands for the share of the control response that was lost under treatment. By AUC is commonly meant the area under the concentration-time curve, a measure of exposure. As a reminder, the ED50 is the dose at which the effect has come halfway, by size or by number of responders. On to `Cc1cc(=O)c(Oc2ccc(Br)cc2F)c(-c2ccc(S(C)(=O)=O)cc2)o1`, for which the Tmax in the data set on Rattus norvegicus [1] is 1.5 h; in data set [13] it was 2.2 h. Also, the solubility at 24 h is 1 µg/mL (≈ 2.21 µM) in data set [2] and 4 µg/mL (≈ 8.82 µM) in [9]. For the same molecule, the values for the Cmax (in data set [3]; in the data set with Rattus norvegicus [6]) were 177 ng/mL and 243 ng/mL, respectively. For the same molecule, the remaining at 0.5 h, 5 µM in data set [4] was determined as 12%; in [12], 34%. In addition, the inhibition in vivo at 0.01 mg/kg in the data set on Rattus norvegicus [5] was 60%. Moreover, the “Ratio AUC” value in the data set with Rattus norvegicus [7] came out at 28. The values for the AUC (in the data set with Rattus norvegicus [8]; in [11]) were 1125 ng·h/mL and 1270 ng·h/mL, respectively. This molecule yielded an ED50 in the data set listed under Rattus norvegicus [10] of 3.2 mg/kg.

On to `Cc1cc(=O)c(Oc2ccc(F)cc2F)c(-c2ccc(S(C)(=O)=O)cc2)o1`, for which the figures for the Tmax (in the data set on Rattus norvegicus [1]; in [13]) were 2.3 h and 1 h, respectively. Also, the solubility at 24 h in data set [2] was 7 µg/mL (≈ 17.8 µM); in data set [9], 9 µg/mL (≈ 22.9 µM). Moreover, the results for the Cmax (in data set [3]; with Rattus norvegicus [6]) were 1510 ng/mL and 2959 ng/mL, respectively. Moreover, the figures for the remaining at 0.5 h, 5 µM in data set [4] and in data set [12] were 2% and 26%, respectively. The “Ratio AUC” value in the data set with Rattus norvegicus [7] came to 14. The inhibition in vivo at 0.1 mg/kg with Rattus norvegicus [14] worked out at 68%. Also, the AUC in the data set on Rattus norvegicus [8] was 18646 ng·h/mL; in data set [11] it was 9220 ng·h/mL. In the data set listed under Rattus norvegicus [10], the 50% effective dose (ED50) is 0.7 mg/kg.

With `Cc1cc(=O)c(Oc2ccc(Cl)cc2F)c(-c2ccc([S@+](C)[O-])cc2)o1`, the remaining at 0.5 h, 5 µM turned out to be 41% in [4] and 67% in data set [12].

The term IC50 denotes the concentration at which inhibition is half-maximal. Regarding `Cc1cc(=O)c(Oc2ccc(Br)cc2F)c(-c2ccc([S@+](C)[O-])cc2)o1`, the IC50 in [15] was found to be 200 nM. The results for the remaining at 0.5 h, 5 µM in data set [4] and in data set [12] were 42% and 80%, respectively.

On to `Cc1cc(=O)c(Oc2ccc(Cl)cc2F)c(-c2ccc([S@@+](C)[O-])cc2)o1`, for which the results for the remaining at 0.5 h, 5 µM in data set [4] and in data set [12] were 48% and 87%, respectively.

On to `Cc1cc(=O)c(Oc2ccc(Br)cc2F)c(-c2ccc([S@@+](C)[O-])cc2)o1`, for which it took 1580 nM to reach half-maximal inhibition in data set [15] (IC50). The figures for the remaining at 0.5 h, 5 µM in data set [4] and in data set [12] were 62% and 93%, respectively.

The molecule `Cc1cc(=O)c(Oc2ccc(F)cc2F)c(-c2ccc([S@+](C)[O-])cc2)o1` yielded an IC50 in data set [15] of 270 nM. Moreover, the values for the remaining at 0.5 h, 5 µM in data set [4] and in [12] were 17% and 38%, respectively.

As to `Cc1cc(=O)c(Oc2ccc(F)cc2F)c(-c2ccc([S+](C)[O-])cc2)o1` (configuration not stated), the IC50 in data set [15] was determined as 920 nM. Also, the solubility at 24 h was 150 µg/mL (≈ 399 µM) in data set [2] and 527 µg/mL (≈ 1400 µM) in [9]. In addition, the Cmax in [3] was 1310 ng/mL. The remaining at 0.5 h, 5 µM in [4] came out at 24%; in [12], 54%. Further, the inhibition in vivo at 0.1 mg/kg with Rattus norvegicus [14] came to 59%. In the data set filed under Rattus norvegicus [10], this molecule gave an ED50 of 1.3 mg/kg. Also, in data set [11], the AUC is 1310 ng·h/mL. The Tmax in data set [13] came to 0.3 h.

In the case of `Cc1cc(=O)c(Oc2ccc(Cl)cc2F)c(-c2ccc([S+](C)[O-])cc2)o1` (configuration not stated), the solubility at 24 h in data set [2] is 37 µg/mL (≈ 94.2 µM); in data set [9], 70 µg/mL (≈ 178 µM). Further, the remaining at 0.5 h, 5 µM is 57% in [4] and 86% in data set [12]. Further, the inhibition in vivo at 0.1 mg/kg with Rattus norvegicus [14] came to 56%. The molecule also gave an ED50 in the data set listed under Rattus norvegicus [10] of 2.3 mg/kg.

Regarding `Cc1cc(=O)c(Oc2ccc(Br)cc2F)c(-c2ccc([S+](C)[O-])cc2)o1` (configuration not stated), the solubility at 24 h in data set [2] was 15 µg/mL (≈ 34.3 µM); in data set [9] it was 31 µg/mL (≈ 70.9 µM). The Cmax in data set [3] came to 37 ng/mL. The remaining at 0.5 h, 5 µM is 64% in data set [4] and 77% in data set [12]. Besides, the inhibition in vivo at 0.01 mg/kg in the data set on Rattus norvegicus [5] is 58%. In the data set filed under Rattus norvegicus [10], this molecule had an ED50 of 2.8 mg/kg. In data set [11], this molecule yielded an AUC of 43 ng·h/mL. For the same molecule, the Tmax in [13] was 0.3 h.

With `Cc1cc(=O)c(Oc2ccc(F)cc2F)c(-c2ccc([S@@+](C)[O-])cc2)o1`, in data set [15], half-maximal inhibition (IC50) required 2100 nM. Further, the values for the remaining at 0.5 h, 5 µM in data set [4] and in [12] were 20% and 55%, respectively.

With `Cc1cc(=O)c(Oc2ccc(Cl)cc2F)c(-c2ccc(S(C)(=O)=O)cc2)o1`, the solubility at 24 h in data set [2] was 5 µg/mL (≈ 12.2 µM); in [9], 18 µg/mL (≈ 44 µM). For the same molecule, the results for the remaining at 0.5 h, 5 µM in data set [4] and in data set [12] were 6% and 27%, respectively. Also, the inhibition in vivo at 0.1 mg/kg in the data set on Rattus norvegicus [14] turned out to be 63%. Further, the ED50 in the data set filed under Rattus norvegicus [10] turned out to be 0.8 mg/kg.

In the case of `Cc1ccc(-c2ncc(Cl)cc2-c2ccc(S(C)(=O)=O)cc2)cn1` [ETORICOXIB], in the data set on Rattus norvegicus [16], the EC50 was 0.44 mg/kg. In the data set listed under Rattus norvegicus [10], this molecule had an ED50 of 1 mg/kg.

Turning to `CS(=O)(=O)c1ccc(C2=C(c3ccccc3)C(=O)OC2)cc1` [ROFECOXIB], the EC50 with Rattus norvegicus [16] worked out at 0.3 mg/kg. The ED50 in the data set filed under Rattus norvegicus [10] turned out to be 0.9 mg/kg.

Values taken from ChEMBL document CHEMBL1138910, “Racemic and chiral sulfoxides as potential prodrugs of 4-pyrone COX-2 inhibitors” (Bioorg Med Chem Lett, 2006).
